Square brackets hold non-standard residues; d marks the D form. Peptide text beside a SMILES is read from it. * marks the point of attachment. ξ: configuration not given here. Fmoc = O=C(OCC1c2ccccc2-c2ccccc21)*; ξV = CC(C)C(N)C(=O)O

The nature of assay [1]: Binding constant at vancomycin was measured using affinity capillary electrophoresis-MS. The method in brief: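 Mixture of Fmoc-DXYA (all-D) peptides plus Fmoc-G EOF marker injected together hydrodynamically (10 cm, 10 s) into an uncoated 50 cm capillary. Running buffer was 20 mM Tris-acetate pH 8.1 with 0–100 μM vancomycin, run at 400–500 V/cm. On-line ESI triple-quadrupole MS detected free peptide ions. Kd came from marker-corrected mobility shifts by Scatchard analysis.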

Assay [2] is described as follows: Binding constant at vancomycin was measured using affinity capillary electrophoresis-UV. The method in brief:
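Receptor-in-buffer mobility-shift ACE with UV detection was used, running individual ligands. Capillary was 30 cm effective length, 37 cm total length, at 20 kV. Kd was obtained by Scatchard analysis of mobility versus vancomycin concentration.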

Take `CC[C@@H](C)[C@H](NC(=O)[C@H](CC(=O)O)NC(=O)OCC1c2ccccc2-c2ccccc21)C(=O)N[C@@H](Cc1ccc(O)cc1)C(=O)N[C@@H](C)C(=O)O`: the values for the Kd in assay [1] and in assay [2] were 21 µM and 19 µM, respectively.

`C[C@H](NC(=O)[C@H](Cc1ccc(O)cc1)NC(=O)[C@@H](NC(=O)[C@H](CC(=O)O)NC(=O)OCC1c2ccccc2-c2ccccc21)[C@H](C)O)C(=O)O`: the Kd (as a rule, the equilibrium constant for the complex coming apart) turned out to be 24 µM in assay [1] and 21 µM in assay [2].

Regarding `C[C@H](NC(=O)[C@H](Cc1ccc(O)cc1)NC(=O)[C@H](C)NC(=O)[C@H](CC(=O)O)NC(=O)OCC1c2ccccc2-c2ccccc21)C(=O)O` (Fmoc-DAYA-OH), the dissociation constant Kd in assay [1] turned out to be 8.2 µM; in assay [2] it was 7.2 µM.

Regarding `C[C@H](NC(=O)[C@H](Cc1ccc(O)cc1)NC(=O)[C@H](CC(=O)O)NC(=O)[C@H](CC(=O)O)NC(=O)OCC1c2ccccc2-c2ccccc21)C(=O)O` (Fmoc-DDYA-OH), the dissociation constant (Kd) in assay [1] came to 6.6 µM; in assay [2] it was 7.2 µM.

Turning to `C[C@H](NC(=O)[C@H](Cc1ccc(O)cc1)NC(=O)[C@H](CCC(=O)O)NC(=O)[C@H](CC(=O)O)NC(=O)OCC1c2ccccc2-c2ccccc21)C(=O)O` (Fmoc-DEYA-OH), the dissociation constant Kd worked out at 8.5 µM in assay [1] and 10 µM in assay [2].

Turning to `C[C@H](NC(=O)[C@H](Cc1ccc(O)cc1)NC(=O)[C@H](Cc1ccccc1)NC(=O)[C@H](CC(=O)O)NC(=O)OCC1c2ccccc2-c2ccccc21)C(=O)O` (Fmoc-DFYA-OH), the Kd in assay [1] was 8.9 µM; in assay [2], 9.6 µM.

In the case of `C[C@H](NC(=O)[C@H](Cc1ccc(O)cc1)NC(=O)CNC(=O)[C@H](CC(=O)O)NC(=O)OCC1c2ccccc2-c2ccccc21)C(=O)O` (Fmoc-DGYA-OH), the figures for the dissociation constant (Kd) in assay [1] and in assay [2] were 21 µM and 18 µM, respectively.

`C[C@H](NC(=O)[C@H](Cc1ccc(O)cc1)NC(=O)[C@H](Cc1c[nH]cn1)NC(=O)[C@H](CC(=O)O)NC(=O)OCC1c2ccccc2-c2ccccc21)C(=O)O` (Fmoc-DHYA-OH): the figures for the Kd in assay [1] and in assay [2] were 8.2 µM and 7.1 µM, respectively.

For `C[C@H](NC(=O)[C@H](Cc1ccc(O)cc1)NC(=O)[C@H](CCCCN)NC(=O)[C@H](CC(=O)O)NC(=O)OCC1c2ccccc2-c2ccccc21)C(=O)O` (Fmoc-DKYA-OH), the Kd in assay [1] turned out to be 12 µM; in assay [2] it was 13 µM.

For `CC(C)C[C@H](NC(=O)[C@H](CC(=O)O)NC(=O)OCC1c2ccccc2-c2ccccc21)C(=O)N[C@@H](Cc1ccc(O)cc1)C(=O)N[C@@H](C)C(=O)O` (Fmoc-DLYA-OH), the values for the Kd in assay [1] and in assay [2] were 5.1 µM and 5.6 µM, respectively.

Take `CSCC[C@H](NC(=O)[C@H](CC(=O)O)NC(=O)OCC1c2ccccc2-c2ccccc21)C(=O)N[C@@H](Cc1ccc(O)cc1)C(=O)N[C@@H](C)C(=O)O` (Fmoc-DMYA-OH): the values for the equilibrium dissociation constant (Kd) in assay [1] and in assay [2] were 7.6 µM and 7.1 µM, respectively.

Take `C[C@H](NC(=O)[C@H](Cc1ccc(O)cc1)NC(=O)[C@H](CC(N)=O)NC(=O)[C@H](CC(=O)O)NC(=O)OCC1c2ccccc2-c2ccccc21)C(=O)O` (Fmoc-DNYA-OH): the Kd in assay [1] was 12 µM; in assay [2], 11 µM.

As to `C[C@H](NC(=O)[C@H](Cc1ccc(O)cc1)NC(=O)[C@@H]1CCCN1C(=O)[C@H](CC(=O)O)NC(=O)OCC1c2ccccc2-c2ccccc21)C(=O)O` (Fmoc-DPYA-OH), the equilibrium dissociation constant (Kd) in assay [1] was determined as 16 µM; in assay [2], 14 µM.

For the compound `C[C@H](NC(=O)[C@H](Cc1ccc(O)cc1)NC(=O)[C@H](CCC(N)=O)NC(=O)[C@H](CC(=O)O)NC(=O)OCC1c2ccccc2-c2ccccc21)C(=O)O` (Fmoc-DQYA-OH), the Kd in assay [1] came to 15 µM; in assay [2], 14 µM.

Consider `C[C@H](NC(=O)[C@H](Cc1ccc(O)cc1)NC(=O)[C@H](CCCN=C(N)N)NC(=O)[C@H](CC(=O)O)NC(=O)OCC1c2ccccc2-c2ccccc21)C(=O)O` (Fmoc-DRYA-OH), for which the dissociation constant Kd in assay [1] was 11 µM; in assay [2] it was 13 µM.

In the case of `C[C@H](NC(=O)[C@H](Cc1ccc(O)cc1)NC(=O)[C@H](CO)NC(=O)[C@H](CC(=O)O)NC(=O)OCC1c2ccccc2-c2ccccc21)C(=O)O` (Fmoc-DSYA-OH), the Kd in assay [1] stood at 14 µM; in assay [2], 13 µM.

With `C[C@H](NC(=O)[C@H](Cc1ccc(O)cc1)NC(=O)[C@H](Cc1c[nH]c2ccccc12)NC(=O)[C@H](CC(=O)O)NC(=O)OCC1c2ccccc2-c2ccccc21)C(=O)O` (Fmoc-DWYA-OH), the Kd was 12 µM in assay [1] and 14 µM in assay [2].

Consider `C[C@H](NC(=O)[C@H](Cc1ccc(O)cc1)NC(=O)[C@H](Cc1ccc(O)cc1)NC(=O)[C@H](CC(=O)O)NC(=O)OCC1c2ccccc2-c2ccccc21)C(=O)O` (Fmoc-DYYA-OH), for which the results for the Kd in assay [1] and in assay [2] were 7.4 µM and 6.8 µM, respectively.

In the case of `CC(C)C(NC(=O)[C@H](CC(=O)O)NC(=O)OCC1c2ccccc2-c2ccccc21)C(=O)N[C@@H](Cc1ccc(O)cc1)C(=O)N[C@@H](C)C(=O)O` (stereo partly drawn) (Fmoc-D[ξV]YA-OH), the figures for the Kd in assay [1] and in assay [2] were 10 µM and 12 µM, respectively.

The values above are taken from ChEMBL document CHEMBL1131322, “Simultaneous measurement of nineteen binding constants of peptides to vancomycin using affinity capillary electrophoresis-mass spectrometry” (J Med Chem, 1998).
